We go through 71 molecules from ChEMBL document CHEMBL4513216, “Probing the Open Global Health Chemical Diversity Library for Multistage-Active Starting Points for Next-Generation Antimalarials” (ACS Infect Dis, 2020).

The data set can be described thus: Toxicity liver stage against HepG2, at 10uM. As to conditions: human, HepG2-A16-CD81EGFP cells; read-out: INHIBITION
It counts as cell-based. Also on record: test concentration 10 uM, cell line HepG2-A16-CD81EGFP. In outline:
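Uninfected HepG2-A16-CD81EGFP cells, 3 × 10^3 per well, 1536-well, plated on prespotted compound at 10 μM final, parasite-free screening media added to match infected plates; puromycin 10 μM positive, DMSO 0.5% negative; run in parallel with 48 h PbLuc assay at 37 °C, 5% CO2; viability by CellTiter-Glo luminescence, normalized to controls.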
On to `Cc1cc(CN(C)C(=O)C2CC(c3cccc(F)c3)=NO2)no1` (stereo unspecified), for which the cytotoxicity at 10 µM came to 5.91%. Regarding `CCC1=NN2C(=N)/C(=C/c3cccc(Cl)c3)C(=O)N=C2S1`, the cytotoxicity at 10 µM is -11.8%. Under `CN(C)C(=O)[C@H]1C[C@H]2OCC[C@H]2N(Cc2ccc(F)cc2)C1` stands -76.1%; under `O=C(COCc1ccccc1)N1CCCn2cncc2C1`, 0.375%; under `CCOCCNC(=O)c1cccnc1N1CCCC1c1ccccn1` (stereo unspecified), 4.65%. On to `NCC1CCC(C(NC(=O)c2cccc(F)c2)c2ccccn2)CC1` (stereo unspecified), for which the cytotoxicity at 10 µM is -6.83%. Under `CN(C)c1nc(N2CCCC2)nc2c1CCN(C(=O)c1ccoc1)CC2` stands 14.9%; under `Cc1cc(NCc2ccc(N3CCNC(=O)C3)cc2)nc(C)n1`, -4.99%; under `CS(=O)(=O)CCCNCc1c(Cl)cccc1N1CCCC1`, 1.18%. With `Cc1ccsc1C(=O)N1CC2CC1(C(=O)NCC1CC1)C2` the figure was -4.78%. In the case of `Cc1nc(CN2CCN(C(=O)c3ccn(C)c(=O)c3)CC2)cs1`, the cytotoxicity at 10 µM came to 1.73%. With `Cc1nc(NC2CCCC2)cc(C2CCN2C(=O)c2ccccc2)n1` (stereo unspecified) the figure was -6.31%; with `CCc1nc(N)nc(N2CCCC3(CN(C)C(=O)O3)C2)c1C` (stereo unspecified), -138%; with `CC(=O)N1CCc2nnc(C3CCCCN3CC3CC3)n2CC1` (stereo unspecified), -15.4%. Under `CCC1CCC(N(Cc2cc(=O)n(C)c(=O)n2C)C2CC2)CC1` (stereo unspecified) stands 22.6%; under `CN(Cc1cnn(C)c1)C(=O)Cn1c(CS(C)(=O)=O)nc2ccccc21`, 1.05%; under `CNC(=O)c1cc2c(nc1NCC(C)C)CCN(CCOC)CC2`, -147%. With `O=C(c1ncc[nH]1)N1CCC(Cn2cc(-c3cccc(Cl)c3)nn2)CC1` the figure was -12.8%. `Cc1ccnc(NCc2cn3c(C)csc3n2)n1`: the cytotoxicity at 10 µM is -5.66%. For the molecule `CCN1CCCC(O)(CN(C)Cc2c(C)nn(C)c2C)C1` (stereo unspecified), the cytotoxicity at 10 µM stood at 4.95%. Under `Cc1ccc(N2CC[C@H]3O[C@H](C(=O)N4CCCCO4)CC[C@H]32)nn1` stands 10.1%. As to `COc1ccccc1CNC(Cc1cccs1)c1nc(C)c(C)s1` (stereo unspecified), the cytotoxicity at 10 µM amounted to 3.89%.

As to `CCOCC(O)CN1CCN(C(=O)Cc2ccc(C)nc2)CC1` (stereo unspecified), the cytotoxicity at 10 µM was -4.97%. With `Cc1cc(C)n(CCCC(=O)N2CCc3ncc(Cl)cc3C2)n1` the figure was -25.3%; with `Cc1ccc(CNC(=O)c2nc3c(n2C)CCN(c2ncccn2)C3)o1`, -119%; with `c1ccc(CCCN2CCOC(Cn3cccn3)C2)cc1` (stereo unspecified), 9.11%. Under `CSCCC1c2nc[nH]c2CCN1Cc1cncn1C` (stereo unspecified) stands 13.3%; under `Cc1ccc(OCC2CCCN(C(=O)CCn3ccccc3=O)C2)cc1` (stereo unspecified), -4.27%. With `CN1CCN(C2CCN(CCOc3ccccc3F)CC2)C1=O`, the cytotoxicity at 10 µM came out at 0.174%. With `O=C(Cn1cnc(-c2ccccc2)cc1=O)Nc1ccncc1` the figure was 3.48%.

As to `O=C(CC(F)(F)F)NC(c1ccc(Cl)cc1)c1ncon1` (stereo unspecified), the cytotoxicity at 10 µM amounted to 2.14%. Under `Cn1cccc1-c1nnc(C2(c3ccc4c(c3)OCO4)CCOCC2)o1` stands 20.3%; under `Cc1n[nH]cc1CNc1ccc2c(c1)N(C(=O)OC(C)(C)C)CCC2`, -1.97%. Under `Cn1nc(Br)c2c(=O)n(CCc3ccccc3)cnc21` stands -1.4%; under `COc1ccc(C(C)NC(=O)Cn2ccc(=O)n(C)c2=O)cc1F` (stereo unspecified), -3.17%; under `CN(Cc1cc(F)ccc1C#N)CC(C)(CO)CO`, -10.4%. With `CNc1nc2c(s1)C(c1ccc(Cl)cc1Cl)CC(=O)N2` (stereo unspecified) the figure was 7%; with `CCc1noc(C(C)N2CCN(Cc3cnc(C)cn3)CC2)n1` (stereo unspecified), -8.54%; with `CC(C)[C@H](Nc1nc(C2CCCC2)nc2c1cnn2C)C(N)=O`, -51.5%. `CN1CCC(N(C)C[C@H]2CC[C@@H](Cc3ccc4occc4c3)O2)CC1`: the cytotoxicity at 10 µM is -9.27%. With `c1cncc(-c2noc(C3CN(Cc4cccs4)C3)n2)c1` the figure was -6.87%; with `COc1ccc(C2CCCCCN2Cc2cn(C)nc2C)cc1` (stereo unspecified), -4.96%. Under `CCc1nnc2n1CCN(C(=O)CCc1ccc3c(c1)OCO3)C2` stands -2.62%; under `CC(C)c1cc(C(=O)NC2CCN(CC(N)=O)CC2)nn1C(C)(C)C`, -6.95%. Under `CO[C@@H]1CCN(C2CCOCC2)C[C@@H]1Cc1ccccc1` stands -4.87%; under `CCCC(=O)NC1CCCN(c2nc3ccccc3cc2CO)C1` (stereo unspecified), -44.5%; under `Cc1cccc(-c2noc(CN3CCC(c4ccn[nH]4)CC3)n2)c1`, 4.13%. For the molecule `CCC(CO)N(Cc1cccc(O)c1)Cc1ccccc1C` (stereo unspecified), the cytotoxicity at 10 µM is -8.22%.

As to `COC(=O)CC(c1ccccc1)c1oc(C)cc(=O)c1O` (stereo unspecified), the cytotoxicity at 10 µM amounted to 26.7%. Consider `CCc1n[nH]c(C2CN(C(=O)COCC(F)(F)F)CCO2)n1` (stereo unspecified), for which the cytotoxicity at 10 µM was -3.48%.

`Cc1nc(-c2cc(Cl)cc3c2OC(CN)C3)c[nH]1` (stereo unspecified): the cytotoxicity at 10 µM is -1.11%. With `Cc1nn(-c2ccc(C(=O)O)cc2)c2c1C(c1cccs1)SCC(=O)N2` (stereo unspecified) the figure was -0.607%; with `N#Cc1cc(NC(=O)c2cscn2)ccc1N1CCC(O)CC1`, 6.59%; with `CCNC(=O)c1ncn2c1CN(C)S(=O)(=O)c1ccccc1-2`, -10.1%. `COc1ccc(CC(=O)N2CCN(Cc3ccco3)C[C@@H]2C)cc1OC`: the cytotoxicity at 10 µM is 3.88%.

Turning to `CNC(=O)CSc1nc2c(cnn2Cc2ccc(F)cc2)c(=O)[nH]1`, the cytotoxicity at 10 µM is -16%. Under `O=C(c1ccccc1O)N1CCn2c(nnc2C(F)(F)F)C1` stands 14.6%. With `Cc1nc(-c2cnn(C)c2)nc2c1CN(C(=O)c1ccc[nH]1)CC2` the figure was 13%. With `CN(CCO)C[C@@H]1CN(Cc2ccccc2C#N)C[C@@H]1CO` the figure was -0.951%; with `CN1CC(c2ccccc2)C2(CCN(C(=O)c3ccc[nH]3)CC2)C1=O` (stereo unspecified), 9.25%.

Regarding `O=C(NCC(=O)N1CCc2ccccc2C1)c1ccoc1`, the cytotoxicity at 10 µM is -4.59%. With `CCN(Cc1nc(C(C)C)no1)Cc1cccs1` the figure was -8.57%.

As for `O=C(C[S+]([O-])Cc1ccc(F)cc1Cl)NC1CCCC1` (stereo unspecified), the cytotoxicity at 10 µM is 9.5%.

`CC(=O)N1CCN([C@@H]2CN(C(=O)c3ccccc3C)C[C@H]2O)CC1`: the cytotoxicity at 10 µM is -3.79%. Turning to `COc1ccc(CNCCc2cc(F)cc3c2OCOC3)cc1O`, the cytotoxicity at 10 µM was -9.26%. Take `Cc1noc(C)c1CN(C)C(=O)NC(C)Cc1ccco1` (stereo unspecified): the cytotoxicity at 10 µM is 11.3%. `COCC(=O)N1CCN(Cc2cc(-c3ccncc3)nn2C)CC1`: the cytotoxicity at 10 µM was -4.17%. Consider `O=S1(=O)C[C@@H]2[C@H](C1)N(Cc1ncc[nH]1)CCN2C/C=C/c1ccccc1`, for which the cytotoxicity at 10 µM turned out to be 11.2%. With `CCC(CC)(CCO)CNC(=O)c1ccon1` the figure was 6.27%; with `Cc1ccc(NC2CCN(C(=O)c3cc(C)sc3C)CC2)nn1`, -5.59%; with `CCCc1noc(CS(=O)(=O)CC(=O)NC(C)CCC)n1` (stereo unspecified), 3.22%.
